Assay results from different studies.
Compare with care: the assays were run in different laboratories.
JAK2: Tyrosine-protein kinase JAK2 (JAK2, Homo sapiens, UniProt O60674)
JAK2 JH1: Tyrosine-protein kinase JAK2, JH1 (JAK2, Homo sapiens, UniProt O60674)

With `O=C(NCCCNc1ccnc(Nc2cccc(NC(=O)N3CCCC3)c2)n1)C1CCC1` the remaining activity was 88% (JAK2; enzyme activity, inhibitor, radiometric; 1 µM).
The remaining binding of `NS(=O)(=O)c1cc(NC(=O)C2(c3ccccc3Cl)CC2)ccc1Oc1cccc(Cl)c1` is reported as 100% (JAK2 JH1; cell-free assay, competition with immobilised ligand; 1 µM).
The remaining signal of `C[C@H]1CCN(c2nccc(-c3cnn4ncccc34)n2)C1` is reported as 70% (JAK2 JH1; cell-free assay; 1 µM).
`Cc1nn(CC(F)(F)F)cc1Nc1nccc(NCc2ccc(S(N)(=O)=O)cc2)n1` has a remaining activity of 95% (JAK2; enzyme activity, inhibitor, radiometric; 1 µM).
`CN(C(=O)c1ccccc1)c1cc(N(C)c2ccc3c(c2)CCc2ccc(C(=O)NCCN4CCOCC4)cc2C3=O)ccc1F` has a remaining binding of 100% (JAK2 JH1; cell-free assay, competition with immobilised ligand; 1 µM).
With `O=C(CSc1nc2nccnc2c(=O)n1CCc1ccccc1)Nc1nccs1` the inhibition was 2% (JAK2 JH1; enzyme activity, inhibitor; 10 µM).
With `CS(=O)(=O)c1cc(C2(NC(=O)c3cncc4c3cnn4-c3ccc(F)cc3)CC2)ccn1` the remaining binding was 100% (JAK2 JH1; cell-free assay, competition with immobilised ligand; 1 µM).
The remaining activity of `Cc1nn(CC(F)(F)F)cc1Nc1ncc(Br)c(NCCCNC(=O)C2CCC2)n1` is reported as 67% (JAK2; enzyme activity, inhibitor, radiometric; 1 µM).
For `N#CCCc1ccc2c(c1)-c1[nH]c3ccc([N+](=O)[O-])cc3c1CC(=O)N2`, the remaining signal was 93% (JAK2; cell-free assay; 0.5 µM).
For `COc1cc2ncnc(Nc3ccc(Oc4ccccc4)cc3C)c2cc1OC`, the inhibition was -6% (JAK2; enzyme activity, inhibitor; 1 µM).
For `COc1cc2nccc(Oc3ccc(NC(=O)c4c5n(n(-c6ccc(F)cc6)c4=O)CCCC5)cc3)c2cc1OC`, the inhibition was 10% (JAK2; enzyme activity, inhibitor; 0.1 µM).
`CC(C)c1ccc(NC(=O)c2cccs2)c(-c2nc3ccccc3[nH]c2=O)c1` gave an activity vs control of 123% (JAK2; enzyme activity, inhibitor; 1 µM).
With `Cc1nn(CC(F)(F)F)cc1Nc1ncc(C2CC2)c(NCc2ccc(S(N)(=O)=O)cc2)n1` the remaining activity was 100% (JAK2; enzyme activity, inhibitor, radiometric; 1 µM).
The remaining binding of `Cc1c[nH]c2nccc(Oc3c(F)cc(Nc4cc(Cl)nc(N)n4)cc3F)c12` is reported as 75% (JAK2 JH1; cell-free assay, competition with immobilised ligand; 0.1 µM).
With `O=C(NCCCNc1nc(Nc2cccc(NC(=O)N3CCCC3)c2)ncc1Br)C1CCC1` the remaining activity was 10% (JAK2; enzyme activity, inhibitor, radiometric; 1 µM).
`COc1cc2ncnc(Nc3ccc(Oc4ccccc4)c(C)c3C)c2cc1OC` has an inhibition of -4% (Tyrosine-protein kinase JAK2, JH1 (JAK2, Homo sapiens, UniProt O60674, V617F); enzyme activity, inhibitor; 1 µM).
The remaining activity of `c1cc(CN2CCOCC2)cc(Nc2ncc(C3CC3)c(NCCc3c[nH]cn3)n2)c1` is reported as 82% (JAK2; enzyme activity, inhibitor, radiometric; 1 µM).
`FC(F)(F)Oc1cccc(-c2cnc3ccc(-c4ccncc4)nn23)c1` has an activity vs control of 72% (JAK2; enzyme activity, inhibitor, radiometric; 5 µM).
With `CS(=O)(=O)Nc1cccc(-c2csc(NC(=O)CSc3nc4nccnc4c(=O)n3CCc3ccccc3)n2)c1` the inhibition was -7% (JAK2; enzyme activity, inhibitor; 10 µM).
The remaining binding of `CCS(=O)(=O)c1cc2cc(C[C@@](O)(CC(C)(C)c3ccc(F)cc3C(N)=O)C(F)(F)F)[nH]c2cn1` is reported as 100% (JAK2 JH1; cell-free assay, competition with immobilised ligand; 1 µM).
`C=CC(=O)Nc1cc(Nc2nccc(Nc3cc(Cl)c(F)cc3C(C)(C)O)n2)c(OC)cc1N1CC[C@@H](N(C)C)C1` gave an inhibition of 2% (JAK2; enzyme activity, inhibitor; 1 µM).
`CC(=O)Nc1c(C(C)=O)c(=O)n(C)c2nc(-c3ccc(Cl)cc3Cl)c(-c3ccc(Cl)cc3)cc12` gave a remaining binding of 100% (JAK2 JH1; cell-free assay, competition with immobilised ligand; 1 µM).
For `Cc1sc(C(=O)NC2COC2)cc1-n1cc(NC(=O)Nc2c(F)cccc2Cl)cn1`, the remaining activity was 95% (JAK2; enzyme activity, inhibitor; 10 µM).
With `Cc1ccc(Nc2nccc(N(C)c3ccc4c(C)n(C)nc4c3)n2)cc1S(N)(=O)=O` the inhibition was 12% (JAK2; enzyme activity, inhibitor; 0.3 µM).
For `O=C1Nc2ccc(Cl)cc2C1=Cc1cc(Cl)c(O)c(Cl)c1`, the remaining signal was 91.1% (JAK2; cell-free assay; 0.5 µM).
`c1cnn2ncc(-c3ccnc(N4CCC45COC5)n3)c2c1` has a remaining signal of 74% (JAK2 JH1; cell-free assay; 1 µM).
`COc1cc(Nc2cnc(C#N)c(O[C@H](C)CN(C)C)n2)ncc1-c1cnn(C)c1` has a remaining activity of 71% (JAK2; enzyme activity, inhibitor, radiometric; 1 µM).
`O=C1NC(=O)c2cc(Nc3ccc(F)cc3)c(Nc3ccc(F)cc3)cc21` has a remaining signal of 94.6% (JAK2; cell-free assay; 0.5 µM).
For `CN([C@@H]1CCc2c(CC(=O)O)c3cc(S(C)(=O)=O)ccc3n2C1)S(=O)(=O)c1ccc(F)cc1`, the remaining binding was 100% (JAK2 JH1; cell-free assay, competition with immobilised ligand; 1 µM).
`CN1CC(Oc2cnc(C#N)cc2-c2ccn3nc(NC(=O)C4CC4)cc3c2)C1` gave an inhibition of -20% (JAK2; enzyme activity, inhibitor; 1 µM).
`CCCS(=O)(=O)Nc1ccc(F)c(C(=O)c2c[nH]c3ncc(-c4ccc(Cl)cc4)cc23)c1F` has an inhibition of less than 10% (JAK2 JH1; enzyme activity, inhibitor; 1 µM).
`Nc1ncnc2occ(-c3ccc(NC(=O)Nc4cc(C(F)(F)F)ccc4F)cc3)c12` gave a remaining signal of 2% (JAK2 JH1; cell-free assay, inhibitor; 20 µM).
With `CC(C)(C)c1nc2c3cc[nH]c(=O)c3c3cc(F)ccc3c2[nH]1` the remaining signal was 1.37% (JAK2; cell-free assay; 0.5 µM).
With `O=C1CCc2cc(Nc3cc(OC4CCOCC4)c([N+](=O)[O-])cc3Cl)ccc2N1` the remaining binding was 100% (JAK2 JH1; cell-free assay, competition with immobilised ligand; 1 µM).
